Assay results taken from ChEMBL document CHEMBL4138056, “T- and B-cell immunosuppressive activity of novel α-santonin analogs with humoral and cellular immune response in Balb/c mice” (Medchemcomm, 2017).

What was measured:
B-cell line [1] = assay: Immunosuppressive activity in Balb/c mouse B cells assessed as inhibition of LPS-induced cell proliferation at 1 uM after 48 hrs by MTT assay relative to control; format: functional
Method in brief: (§1)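 Balb/c spleen single-cell suspension, RBCs lysed with tris-ammonium chloride, viability by trypan blue; 1×10^6 cells/mL stimulated with LPS (10 μg/mL) for B cells, test agent 1, 10 or 100 μM, 48 h at 37 °C, 5% CO2. MTT 4 h, DMSO solubilization, OD 540 nm; % change vs mitogen control; triplicate, three separate experiments.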

Murine T-cell line [2] = assay: Immunosuppressive activity in Balb/c mouse T cells assessed as inhibition of ConA-induced cell proliferation at 1 uM after 48 hrs by MTT assay relative to control
B-cell line [3] = assay: Immunosuppressive activity in Balb/c mouse B cells assessed as inhibition of LPS-induced cell proliferation at 10 uM after 48 hrs by MTT assay relative to control; format: functional; method in brief: as §1
B-cell line [4] = assay: Cytotoxicity against Balb/c mouse B cells assessed as decrease cell survival at 100 uM by MTT assay; format: cell-based
Method in brief: (§2)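 Balb/c splenocytes (RBC lysed with tris-ammonium chloride, trypan blue viability) seeded at 1×10^6 cells/mL with Con A or LPS (10 μg/mL each) and test agent at 1, 10 or 100 μM for 48 h at 37 °C, 5% CO2; MTT added for 4 h, formazan dissolved in DMSO, OD 540 nm. Cytotoxicity scored +/−; triplicate, three separate experiments.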

Murine T-cell line [5] = assay: Cytotoxicity against Balb/c mouse T cells assessed as decrease in cell survival at 1 uM by MTT assay; format: cell-based; method in brief: as §2
B-cell line [6] = assay: Cytotoxicity against Balb/c mouse B cells assessed as decrease cell survival at 1 uM by MTT assay; format: cell-based; method in brief: as §2
B-cell line [7] = assay: Immunosuppressive activity in Balb/c mouse B cells assessed as inhibition of LPS-induced cell proliferation at 100 uM after 48 hrs by MTT assay relative to control; format: functional; method in brief: as §1
Murine T-cell line [8] = assay: Immunosuppressive activity in Balb/c mouse T cells assessed as inhibition of ConA-induced cell proliferation at 100 uM after 48 hrs by MTT assay relative to control
Murine T-cell line [9] = assay: Cytotoxicity against Balb/c mouse T cells assessed as decrease in cell survival at 100 uM by MTT assay; format: cell-based; method in brief: as §2
Mus musculus [10] = assay: Inhibition of delayed-type hypersensitivity reaction in Balb/c mouse assessed as decrease in sheep RBC-induced footpad thickness at 12.5 mg/kg, po qd administered 6 consecutive days followed by sheep RBC challenge measured after 24 to 48 hrs by spheromicrometer relative to control; format: functional
Method in brief: (§3)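 Female Balb/c mice, groups of six, SRBC-immunized; oral dosing starting 2 h after SRBC, then once daily. Six days later baseline left hind footpad thickness read by spheromicrometer, then intradermal footpad challenge with 20 μL of 5×10^9 SRBC/mL; thickness re-measured at 24 and 48 h versus control group.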

Mus musculus [11] = assay: Inhibition of humoral immune response in Balb/c mouse assessed as decrease in sheep RBC hemagglutination at 6.25 mg/kg, po qd administered 6 consecutive days measured on day 7 by micro titration method relative to control; format: functional; conditions: 168 h
Method in brief: (§4)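 Female Balb/c mice, groups of six, immunized with SRBC and dosed orally; blood taken on day 7 for primary antibody titre, hemagglutination titre determined by modified microtitration; suppression versus control group.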

B-cell line [12] = assay: Cytotoxicity against Balb/c mouse B cells assessed as decrease cell survival at 10 uM by MTT assay; format: cell-based; method in brief: as §2
Murine T-cell line [13] = assay: Immunosuppressive activity in Balb/c mouse T cells assessed as inhibition of ConA-induced cell proliferation at 10 uM after 48 hrs by MTT assay relative to control
Mus musculus [14] = assay: Inhibition of delayed-type hypersensitivity reaction in Balb/c mouse assessed as decrease in sheep RBC-induced footpad thickness at 25 mg/kg, po qd administered 6 consecutive days followed by sheep RBC challenge measured after 24 to 48 hrs by spheromicrometer relative to control; format: functional; method in brief: as §3
Mus musculus [15] = assay: Inhibition of humoral immune response in Balb/c mouse assessed as decrease in sheep RBC hemagglutination at 25 mg/kg, po qd administered 6 consecutive days measured on day 7 by micro titration method relative to control; format: functional; conditions: 168 h; method in brief: as §4
Murine T-cell line [16] = assay: Cytotoxicity against Balb/c mouse T cells assessed as decrease in cell survival at 10 uM by MTT assay; format: cell-based; method in brief: as §2
Murine T-cell line [17] = assay: Immunostimulant activity in Balb/c mouse T cells assessed as induction of ConA-induced cell proliferation at 10 uM after 48 hrs by MTT assay relative to control
B-cell line [18] = assay: Immunostimulant activity in Balb/c mouse B cells assessed as induction of LPS-induced cell proliferation at 10 uM after 48 hrs by MTT assay relative to control; format: cell-based; method in brief: as §1
Murine T-cell line [19] = assay: Immunostimulant activity in Balb/c mouse T cells assessed as induction of ConA-induced cell proliferation at 100 uM after 48 hrs by MTT assay relative to control
B-cell line [20] = assay: Immunostimulant activity in Balb/c mouse B cells assessed as induction of LPS-induced cell proliferation at 100 uM after 48 hrs by MTT assay relative to control; format: cell-based; method in brief: as §1
B-cell line [21] = assay: Immunostimulant activity in Balb/c mouse B cells assessed as induction of LPS-induced cell proliferation at 1 uM after 48 hrs by MTT assay relative to control; format: cell-based; method in brief: as §1

SMILES | inhibition at 1 µM (B-cell line [1]) [%] | inhibition at 1 µM (Murine T-cell line [2]) [%] | inhibition at 10 µM (B-cell line [3]) [%] | Activity (B-cell line [4]) | Activity (Murine T-cell line [5]) | Activity (B-cell line [6]) | inhibition at 100 µM (B-cell line [7]) [%] | inhibition at 100 µM (Murine T-cell line [8]) [%] | Activity (Murine T-cell line [9]) | Activity (B-cell line [12]) | inhibition at 10 µM (Murine T-cell line [13]) [%] | Activity (Murine T-cell line [16]) | also measured
Cc1cc(OC(=O)C(C)(C)C)c(C)c2c1CC[C@H]1[C@H](C)C(=O)O[C@@H]21 | 48.7 | 35.1 | 66 | Non-Toxic | Non-Toxic | Non-Toxic | 80.5 | 75 | Non-Toxic | Non-Toxic | 58.1 | Non-Toxic | inhibition in vivo at 12.5 mg/kg (Mus musculus [10]): 30%; inhibition in vivo at 6.25 mg/kg (Mus musculus [11]): 28%; inhibition in vivo at 25 mg/kg (Mus musculus [14]): 35%; inhibition in vivo at 25 mg/kg (Mus musculus [15]): 41%
CC1=C2[C@H]3OC(=O)[C@@H](C)[C@@H]3CC[C@@]2(C)C=CC1=O [SANTONIN] | 19 | 35.4 | 27.1 | Non-Toxic | Non-Toxic | Non-Toxic | 33.2 | 8.16 | Non-Toxic | Non-Toxic |  | Non-Toxic | Activity (Murine T-cell line [17]): 3.55%
CCCCCCCC(=O)Oc1cc(C)c2c(c1C)[C@@H]1OC(=O)[C@@H](C)[C@@H]1CC2 | 37.5 | 50.4 |  | Toxic | Non-Toxic | Non-Toxic | 57.3 | 4.22 | Toxic | Non-Toxic | 43.1 | Non-Toxic | Activity (B-cell line [18]): 53.12%
Cc1cc(OCc2ccccc2)c(C)c2c1CC[C@H]1[C@H](C)C(=O)O[C@@H]21 | 53 | 58 | 74 | Toxic | Non-Toxic | Non-Toxic |  |  | Toxic | Non-Toxic | 60 | Non-Toxic | Activity (Murine T-cell line [19]): 16%; Activity (B-cell line [20]): 29%
Cc1cc(OC(=O)C(C)C)c(C)c2c1CC[C@H]1[C@H](C)C(=O)O[C@@H]21 |  | 53.3 | 33.3 | Non-Toxic | Non-Toxic | Non-Toxic | 52.1 | 73.2 | Non-Toxic | Non-Toxic | 61.5 | Non-Toxic | Activity (B-cell line [21]): 20.83%
